ChEMBL document CHEMBL4689842, “EUbOPEN Chemogenomics Library wave 1” (2021)

Test system: HEK-293T
Assay: Multiplex assay against HEK293T;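 on Population Tubulin-Different-Phenotype (%): share of the cells with healthy nuclei that show this phenotype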
Assay type: toxicity, cell-based
Settings: human
Summary of the method: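 Per cents of healthy-nucleus cells form the tubulin, mitochondrial-mass and membrane-permeability phenotype values. Live cells were stained at seeding with Hoechst33342, BioTracker Green Microtubule Cytoskeleton Dye, MitoTracker Red and Annexin V Alexa Fluor 680. After compound addition they were imaged on a CQ1 microscope at 37°C and 5% CO2, and CellPathfinder machine-learning gating split them into Hoechst high-intensity objects or normal cells, normal cells into healthy, pyknosed or fragmented nuclei, and pyknosed cells into mitotic or apoptotic.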

[1] = 12 h, 1 µM, compound concentration 1 uM, replicate 1
[2] = 12 h, 1 µM, compound concentration 1 uM, replicate 2
[3] = 12 h, 10 µM, compound concentration 10 uM, replicate 1
[4] = 12 h, 10 µM, compound concentration 10 uM, replicate 2
[5] = 24 h, 1 µM, compound concentration 1 uM, replicate 1
[6] = 24 h, 1 µM, compound concentration 1 uM, replicate 2
[7] = 24 h, 10 µM, compound concentration 10 uM, replicate 1
[8] = 24 h, 10 µM, compound concentration 10 uM, replicate 2
[9] = 48 h, 1 µM, compound concentration 1 uM, replicate 1
[10] = 48 h, 1 µM, compound concentration 1 uM, replicate 2
[11] = 48 h, 10 µM, compound concentration 10 uM, replicate 1
[12] = 48 h, 10 µM, compound concentration 10 uM, replicate 2

CN1CCN(CCOc2cc(OC3CCOCC3)c3c(Nc4c(Cl)ccc5c4OCO5)ncnc3c2)CC1 [SARACATINIB]
Population Apoptotic (%) [1]: 51%
Population Fragmented Nuclei (%) [1]: 11%
Population Healthy Nuclei (%) [1]: 29%
Population Hoechst High Intensity Objects (%) [1]: 15%
Population Membrane Permeable-Phenotype (%) [1]: 2%
Population Mitochondria Different-Phenotype (%) [1]: 89%
Population Mitotic Cells (%) [1]: 48%
Population Normal (%) [1]: 84%
Population Pyknosed Nuclei (%) [1]: 58%
Population Tubulin-Different-Phenotype (%) [1]: 82%
Total Cell Count [1]: 345
Population Apoptotic (%) [2]: 22%
Population Fragmented Nuclei (%) [2]: 4%
Population Healthy Nuclei (%) [2]: 31%
Population Hoechst High Intensity Objects (%) [2]: 8%
Population Membrane Permeable-Phenotype (%) [2]: 3%
Population Mitochondria Different-Phenotype (%) [2]: 71%
Population Mitotic Cells (%) [2]: 77%
Population Normal (%) [2]: 91%
Population Pyknosed Nuclei (%) [2]: 63%
Population Tubulin-Different-Phenotype (%) [2]: 58%
Population Apoptotic (%) [3]: 72%
Population Fragmented Nuclei (%) [3]: 15%
Population Healthy Nuclei (%) [3]: 21%
Population Hoechst High Intensity Objects (%) [3]: 17%
Population Membrane Permeable-Phenotype (%) [3]: 15%
Population Mitochondria Different-Phenotype (%) [3]: 94%
Population Mitotic Cells (%) [3]: 27%
Population Normal (%) [3]: 82%
Population Pyknosed Nuclei (%) [3]: 63%
Population Tubulin-Different-Phenotype (%) [3]: 89%
Total Cell Count [3]: 223
Population Apoptotic (%) [4]: 82%
Population Fragmented Nuclei (%) [4]: 6%
Population Healthy Nuclei (%) [4]: 22%
Population Hoechst High Intensity Objects (%) [4]: 7%
Population Membrane Permeable-Phenotype (%) [4]: 2%
Population Mitochondria Different-Phenotype (%) [4]: 100%
Population Mitotic Cells (%) [4]: 17%
Population Normal (%) [4]: 92%
Population Pyknosed Nuclei (%) [4]: 71%
Population Tubulin-Different-Phenotype (%) [4]: 100%
Total Cell Count [4]: 190
Population Apoptotic (%) [5]: 54%
Population Fragmented Nuclei (%) [5]: 11%
Population Healthy Nuclei (%) [5]: 36%
Population Hoechst High Intensity Objects (%) [5]: 13%
Population Membrane Permeable-Phenotype (%) [5]: 3%
Population Mitochondria Different-Phenotype (%) [5]: 87%
Population Mitotic Cells (%) [5]: 45%
Population Normal (%) [5]: 86%
Population Pyknosed Nuclei (%) [5]: 52%
Population Tubulin-Different-Phenotype (%) [5]: 65%
Total Cell Count [5]: 382
Population Apoptotic (%) [6]: 28%
Population Fragmented Nuclei (%) [6]: 4%
Population Healthy Nuclei (%) [6]: 39%
Population Hoechst High Intensity Objects (%) [6]: 5%
Population Membrane Permeable-Phenotype (%) [6]: 1%
Population Mitochondria Different-Phenotype (%) [6]: 58%
Population Mitotic Cells (%) [6]: 71%
Population Normal (%) [6]: 94%
Population Pyknosed Nuclei (%) [6]: 55%
Population Tubulin-Different-Phenotype (%) [6]: 66%
Total Cell Count [6]: 217
Population Apoptotic (%) [7]: 80%
Population Fragmented Nuclei (%) [7]: 12%
Population Healthy Nuclei (%) [7]: 15%
Population Hoechst High Intensity Objects (%) [7]: 23%
Population Membrane Permeable-Phenotype (%) [7]: 0%
Population Mitochondria Different-Phenotype (%) [7]: 100%
Population Mitotic Cells (%) [7]: 19%
Population Normal (%) [7]: 76%
Population Pyknosed Nuclei (%) [7]: 71%
Population Tubulin-Different-Phenotype (%) [7]: 90%
Total Cell Count [7]: 248
Population Apoptotic (%) [8]: 88%
Population Fragmented Nuclei (%) [8]: 5%
Population Healthy Nuclei (%) [8]: 25%
Population Hoechst High Intensity Objects (%) [8]: 5%
Population Membrane Permeable-Phenotype (%) [8]: 6%
Population Mitochondria Different-Phenotype (%) [8]: 95%
Population Mitotic Cells (%) [8]: 11%
Population Normal (%) [8]: 94%
Population Pyknosed Nuclei (%) [8]: 69%
Population Tubulin-Different-Phenotype (%) [8]: 85%
Total Cell Count [8]: 208
Population Apoptotic (%) [9]: 51%
Population Fragmented Nuclei (%) [9]: 16%
Population Healthy Nuclei (%) [9]: 47%
Population Hoechst High Intensity Objects (%) [9]: 18%
Population Membrane Permeable-Phenotype (%) [9]: 2%
Population Mitochondria Different-Phenotype (%) [9]: 50%
Population Mitotic Cells (%) [9]: 48%
Population Normal (%) [9]: 81%
Population Pyknosed Nuclei (%) [9]: 36%
Population Tubulin-Different-Phenotype (%) [9]: 49%
Total Cell Count [9]: 448
Population Apoptotic (%) [10]: 26%
Population Fragmented Nuclei (%) [10]: 4%
Population Healthy Nuclei (%) [10]: 70%
Population Hoechst High Intensity Objects (%) [10]: 5%
Population Membrane Permeable-Phenotype (%) [10]: 1%
Population Mitochondria Different-Phenotype (%) [10]: 32%
Population Mitotic Cells (%) [10]: 73%
Population Normal (%) [10]: 94%
Population Pyknosed Nuclei (%) [10]: 25%
Population Tubulin-Different-Phenotype (%) [10]: 55%
Total Cell Count [10]: 315
Population Apoptotic (%) [11]: 73%
Population Fragmented Nuclei (%) [11]: 23%
Population Healthy Nuclei (%) [11]: 30%
Population Hoechst High Intensity Objects (%) [11]: 26%
Population Membrane Permeable-Phenotype (%) [11]: 3%
Population Mitochondria Different-Phenotype (%) [11]: 96%
Population Mitotic Cells (%) [11]: 26%
Population Normal (%) [11]: 73%
Population Pyknosed Nuclei (%) [11]: 45%
Population Tubulin-Different-Phenotype (%) [11]: 78%
Total Cell Count [11]: 230
Population Apoptotic (%) [12]: 84%
Population Fragmented Nuclei (%) [12]: 6%
Population Healthy Nuclei (%) [12]: 41%
Population Hoechst High Intensity Objects (%) [12]: 11%
Population Membrane Permeable-Phenotype (%) [12]: 0%
Population Mitochondria Different-Phenotype (%) [12]: 98%
Population Mitotic Cells (%) [12]: 15%
Population Normal (%) [12]: 88%
Population Pyknosed Nuclei (%) [12]: 52%
Population Tubulin-Different-Phenotype (%) [12]: 71%
Total Cell Count [12]: 204
